Reference: ChEMBL document CHEMBL3112500, “Synthesis and biological evaluation of allylated and prenylated mono-carbonyl analogs of curcumin as anti-inflammatory agents” (Eur J Med Chem, 2014)
Calls of active or inactive are those of the source. The rule behind the calls is not given here.

Key:
RAW264.7 [1] = experiment: Antiinflammatory activity in mouse RAW264.7 cells assessed as inhibition of LPS-induced IL-6 release pretreated at 10 uM for 2 hrs prior LPS challenge measured after 22 hrs post challenge by ELISA; format: functional
Summary of the method: (§1)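 RAW 264.7 cells plated at 4.0 × 10⁵ per plate overnight (37 °C, 5% CO₂). Pretreated 2 h, then stimulated with LPS 0.5 µg/ml (in PBS) for 22 h. Medium TNF-α and IL-6 measured by ELISA, normalized to total cell protein (Bio-Rad assay) and expressed as percent of LPS control. Mean ± SE, 3–5 independent experiments.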

[2] = Cytotoxicity against human HL-7702 cells at 10 uM after 24 hrs by MTT assay; format: cell-based; settings: l02, 24 h
Summary of the method: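 HL-7702 cells, 5000 per well, in 1640 medium with 5% heat-inactivated serum, 37 °C, 5% CO₂. Compounds in DMSO, diluted in medium to final 10 µM, applied for 24 h. MTT (5 mg/ml in 0.9% NaCl) added for 3 h, then cells dissolved in DMSO and absorbance read at 570 nm.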

RAW264.7 [3] = experiment: Antiinflammatory activity in mouse RAW264.7 cells assessed as inhibition of LPS-induced IL-6 gene expression pretreated at 10 uM for 2 hrs prior LPS challenge measured after 6 hrs post challenge by RT-qPCR analysis; format: functional, cell-based
Summary of the method: (§2)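 RAW 264.7 cells in DMEM with 10% FBS, plated at 4.0 × 10⁵ per plate overnight at 37 °C, 5% CO₂. Pretreatment 2 h, then LPS 0.5 µg/ml for 6 h. IL-6, TNF-α and IL-1β mRNA quantified by RT-qPCR, normalized to β-actin mRNA and expressed as ratio to DMSO. Mean ± SD of 3–5 independent experiments.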

RAW264.7 [4] = experiment: Antiinflammatory activity in mouse RAW264.7 cells assessed as inhibition of LPS-induced TNF-alpha gene expression pretreated at 10 uM for 2 hrs prior LPS challenge measured after 6 hrs post challenge by RT-qPCR analysis; format: functional, cell-based; summary of the method: as §2
RAW264.7 [5] = experiment: Antiinflammatory activity in mouse RAW264.7 cells assessed as inhibition of LPS-induced IL-6 release pretreated for 2 hrs prior LPS challenge measured after 22 hrs post challenge by ELISA; format: functional, cell-based
Summary of the method: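 Dose series in RAW 264.7 cells: pretreatment at 1.1, 3.3 and 10 µM for 2 h, then LPS 0.5 µg/ml for 22 h. Medium IL-6 determined by ELISA and normalized to total protein.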

RAW264.7 [6] = experiment: Antiinflammatory activity in mouse RAW264.7 cells assessed as inhibition of LPS-induced TNFalpha release pretreated at 10 uM for 2 hrs prior LPS challenge measured after 22 hrs post challenge by ELISA; format: functional; summary of the method: as §1
RAW264.7 [7] = experiment: Antiinflammatory activity in mouse RAW264.7 cells assessed as inhibition of LPS-induced IL-1beta gene expression pretreated at 10 uM for 2 hrs prior LPS challenge measured after 6 hrs post challenge by RT-qPCR analysis; format: functional, cell-based; summary of the method: as §2
[8] = Chemical stability of the compound in phosphate buffer at pH 7.4 at 20 uM up to 25 mins by UV-visible absorption spectrum assay; format: physicochemical; settings: pH 7.4, 25 min
Mus musculus = experiment: Antiinflammatory activity in C57BL/6 mouse sepsis model assessed as increase in survival rate at 10 mg/kg, iv administered 15 mins prior LPS-challenge measured after 7 days; format: functional
Summary of the method: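 Male C57BL/6 mice (18–22 g) were dosed i.v. 15 min before i.p. LPS at 20 mg/kg. Drug solution was 2 mg/ml in macrogol 15 hydroxystearate (5–10%), with or without medium-chain triglycerides (0.5–2%). Controls received vehicle (10% solubilizer, 2% MCT). Survival was recorded every 12 h for 7 days; n = 9 per group.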

[9] = system: Peritoneal macrophage cell; experiment: Antiinflammatory activity in mouse peritoneal macrophages assessed as inhibition of LPS-induced TNFalpha protein expression pretreated for 2 hrs prior LPS challenge measured after 22 hrs post challenge by ELISA; format: functional, cell-based
Summary of the method: (§3)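 Peritoneal macrophages from ICR mice elicited by i.p. thioglycollate, collected by lavage with PBS containing 30 mM EDTA, in RPMI-1640, nonadherent cells washed off at 3 h. Plated at 4.0 × 10⁵ per 35 mm plate. Pretreatment 2 h, then LPS 0.5 µg/ml for 22 h. IL-6 and TNF-α in medium measured by ELISA, normalized to total protein. 3 independent experiments.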

[10] = system: Peritoneal macrophage cell; experiment: Antiinflammatory activity in mouse peritoneal macrophages assessed as inhibition of LPS-induced IL6 protein expression pretreated for 2 hrs prior LPS challenge measured after 22 hrs post challenge by ELISA; format: functional, cell-based; summary of the method: as §3
[11] = Chemical stability of the compound in phosphate buffer at pH 7.4 assessed as compound degradation at 20 uM up to 25 mins by UV-visible absorption spectrum assay; format: physicochemical; settings: read-out: Drug degradation

COc1cc(/C=C/C(=O)/C=C/c2ccc(OCC=C(C)C)c(OC)c2)ccc1OCC=C(C)C
inhibition at 10 µM (RAW264.7 [1]): 20%
Activity [2]: Non-toxic

COc1ccc(/C=C/C(=O)/C=C/c2ccc(OCC=C(C)C)cc2)cc1OC
inhibition at 10 µM (RAW264.7 [1]): 20%
Activity [2]: Non-toxic

C=CCc1cc(/C=C/C(=O)/C=C/c2ccccc2C(F)(F)F)ccc1OC
Activity [2]: Non-toxic

CC(C)=CCOc1ccc(/C=C2\CCC/C(=C\c3ccc(OCC=C(C)C)cc3)C2=O)cc1
inhibition at 10 µM (RAW264.7 [1]): 20%
Activity [2]: Non-toxic

C=CCc1cc(/C=C/C(=O)/C=C/c2ccc(N(C)C)cc2)ccc1OC
inhibition at 10 µM (RAW264.7 [1]): 20%
Activity [2]: Non-toxic

C=CCOc1ccc(/C=C/C(=O)/C=C/c2ccc(OC)c(OC)c2)cc1
Activity [2]: Non-toxic

C=CCc1cc(/C=C/C(=O)/C=C/c2cc(OC)c(OC)cc2OC)ccc1OC
inhibition (RAW264.7 [3]): Active
inhibition at 10 µM (RAW264.7 [1]): 20%
Activity [2]: Non-toxic
inhibition (RAW264.7 [4]): Active
inhibition (RAW264.7 [5]): Dose-dependent effect
inhibition (RAW264.7 [6]): Active
inhibition (RAW264.7 [7]): Active

C=CCc1cc(/C=C2\CC/C(=C\c3ccc(O)c(CC=C)c3)C2=O)ccc1O
inhibition at 10 µM (RAW264.7 [1]): 20%
Activity [2]: Non-toxic

C=CCc1cc(/C=C/C(=O)/C=C/c2ccc(C(F)(F)F)cc2)ccc1OC
inhibition at 10 µM (RAW264.7 [1]): 20%
Activity [2]: Non-toxic

C=CCc1cc(/C=C/C(=O)/C=C/c2ccc([N+](=O)[O-])cc2)ccc1O
inhibition at 10 µM (RAW264.7 [1]): 20%
Activity [2]: Non-toxic

C=CCc1cc(/C=C/C(=O)/C=C/c2cc(Br)ccc2Br)ccc1OC
Stability [8]: Stable
survival at 10 mg/kg (Mus musculus): 45%
inhibition (RAW264.7 [3]): Active
inhibition at 10 µM (RAW264.7 [1]): 91.1%
inhibition [9]: Dose-dependent effect
inhibition [10]: Dose-dependent effect
Activity [2]: Non-toxic
inhibition (RAW264.7 [4]): Active
inhibition (RAW264.7 [5]): Dose-dependent effect
inhibition at 10 µM (RAW264.7 [6]): 67.5%
inhibition (RAW264.7 [7]): Active

C=CCc1cc(/C=C/C(=O)/C=C/c2cc(F)ccc2Br)ccc1OC
Stability [8]: Stable
inhibition (RAW264.7 [3]): Active
inhibition at 10 µM (RAW264.7 [1]): 20%
Activity [2]: Non-toxic
inhibition (RAW264.7 [4]): Active
inhibition (RAW264.7 [5]): Dose-dependent effect
inhibition (RAW264.7 [6]): Active
inhibition (RAW264.7 [7]): Active

C=CCc1cc(/C=C/C(=O)/C=C/c2ccc(Br)cc2)ccc1OC
inhibition at 10 µM (RAW264.7 [1]): 20%
Activity [2]: Non-toxic

COc1cc(/C=C/C(=O)CC(=O)/C=C/c2ccc(O)c(OC)c2)ccc1O [CURCUMIN]
inhibition (RAW264.7 [3]): Active
inhibition at 10 µM (RAW264.7 [1]): 20%
degraded at 25 min, 20 µM [11]: > 45%
Activity [2]: Non-toxic
inhibition (RAW264.7 [4]): Active
inhibition (RAW264.7 [7]): Active

C=CCc1cc(/C=C/C(=O)/C=C/c2ccc(N3CCOCC3)cc2)ccc1OC
inhibition (RAW264.7 [3]): Active
inhibition at 10 µM (RAW264.7 [1]): 20%
Activity [2]: Non-toxic
inhibition (RAW264.7 [4]): Active
inhibition (RAW264.7 [5]): Dose-dependent effect
inhibition (RAW264.7 [7]): Active

C=CCc1cc(/C=C2\CC/C(=C\c3ccc(OC4CCCCO4)c(CC=C)c3)C2=O)ccc1OC1CCCCO1 (stereo not given)
Activity [2]: Non-toxic

CC(C)=CCOc1ccc(/C=C2\CC/C(=C\c3ccc(OCC=C(C)C)cc3O)C2=O)c(O)c1
inhibition at 10 µM (RAW264.7 [1]): 20%
Activity [2]: Non-toxic

C=CCc1cc(/C=C/C(=O)/C=C/c2ccc(O)c(CC=C)c2)ccc1O
Stability [8]: Stable
inhibition (RAW264.7 [3]): Active
inhibition at 10 µM (RAW264.7 [1]): 96.4%
Activity [2]: Non-toxic
inhibition (RAW264.7 [4]): Active
inhibition (RAW264.7 [5]): Dose-dependent effect
inhibition (RAW264.7 [6]): Active
inhibition (RAW264.7 [7]): Active

C=CCOc1ccc(/C=C/C(=O)/C=C/c2ccc(OC)c(CC=C)c2)cc1
inhibition at 10 µM (RAW264.7 [1]): 20%
Activity [2]: Non-toxic

C=CCc1cc(/C=C/C(=O)/C=C/c2ccc3ccccc3c2)ccc1OC
inhibition at 10 µM (RAW264.7 [1]): 20%
Activity [2]: Non-toxic

C=CCc1cc(/C=C/C(=O)/C=C/c2ccc(OC)c(OC)c2)ccc1O
inhibition (RAW264.7 [3]): Active
inhibition at 10 µM (RAW264.7 [1]): 20%
Activity [2]: Non-toxic
inhibition (RAW264.7 [4]): Active
inhibition (RAW264.7 [5]): Dose-dependent effect
inhibition (RAW264.7 [7]): Active

C=CCc1cc(/C=C/C(=O)/C=C/c2cccc(Br)c2)ccc1OC
inhibition at 10 µM (RAW264.7 [1]): 20%
Activity [2]: Non-toxic

C=CCc1cc(/C=C/C(=O)/C=C/c2c(F)cccc2Br)ccc1OC
inhibition at 10 µM (RAW264.7 [1]): 20%
Activity [2]: Non-toxic

C=CCc1cc(/C=C/C(=O)/C=C/c2cccc(Cl)c2Cl)ccc1OC
inhibition at 10 µM (RAW264.7 [1]): 20%
Activity [2]: Non-toxic

C=CCc1cc(/C=C/C(=O)/C=C/c2ccc(OC(C)(C)C)cc2)ccc1OC
inhibition at 10 µM (RAW264.7 [1]): 20%
Activity [2]: Non-toxic

CC(C)=CCOc1ccc(/C=C/C(=O)/C=C/c2ccc(OCC=C(C)C)cc2)cc1
Activity [2]: Non-toxic

C=CCOc1ccc(/C=C/C(=O)/C=C/c2ccc(F)cc2)c(O)c1
inhibition at 10 µM (RAW264.7 [1]): 20%
Activity [2]: Non-toxic

C=CCc1cc(/C=C/C(=O)/C=C/c2cc(F)ccc2OC)ccc1OC
inhibition at 10 µM (RAW264.7 [1]): 20%
Activity [2]: Non-toxic

C=CCc1cc(/C=C/C(=O)/C=C/c2ccc(N3CCCCC3)cc2)ccc1OC
inhibition at 10 µM (RAW264.7 [1]): 20%
Activity [2]: Non-toxic

COc1cc(/C=C2\CC/C(=C\c3ccc(OCC=C(C)C)c(OC)c3)C2=O)ccc1OCC=C(C)C
inhibition at 10 µM (RAW264.7 [1]): 20%
Activity [2]: Non-toxic

C=CCOc1ccc(/C=C/C(=O)/C=C/c2ccc(OCC=C)cc2)cc1
Activity [2]: Non-toxic

C=CCc1cc(/C=C/C(=O)/C=C/c2cc(F)ccc2F)ccc1OC
Activity [2]: Non-toxic

C=CCc1cc(/C=C/C(=O)/C=C/c2ccccc2Cl)ccc1OC
inhibition at 10 µM (RAW264.7 [1]): 20%
Activity [2]: Non-toxic

C=CCc1cc(/C=C/C(=O)/C=C/c2ccc(OC)c(OC)c2)ccc1OC
inhibition at 10 µM (RAW264.7 [1]): 20%
Activity [2]: Non-toxic
